The values below come from ChEMBL document CHEMBL1133470, “Synthesis and antiviral activity of oxaselenolane nucleosides” (J Med Chem, 2000).

Where only a bound is given, the exact number is not on record here.

Experiment [1] concerns CCRF-CEM. The experiment can be described thus: In vitro cytotoxicity against CEM cells. The format is functional, cell-based, Homo sapiens.
The subject of experiment [2] is Hepatitis B virus. The experiment in a line: Antiviral activity against Hepatitis B virus (HBV) in 2.2.15 cells. Type of experiment: functional, organism-based. The note with it: HepG2 2.2.15.
Experiment [3] has as its system Vero. The experiment can be described thus: (§1) In vitro cytotoxicity against Vero cells. The format is functional, cell-based, Chlorocebus sabaeus.
Experiment [4] has as its system Human immunodeficiency virus 1. The experiment in a line: Antiviral activity against Immunodeficiency virus type-1 (HIV-1) in peripheral blood mononuclear cells. Type of experiment: functional, organism-based. A digest of the protocol: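 HIV-1 infection of human peripheral blood mononuclear (PBM) cells; EC50 reported in µM.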
The nature of experiment [5]: In vitro cytotoxicity against PBM cells. Type of experiment: functional, cell-based, Homo sapiens.
The test system of experiment [6] is Human immunodeficiency virus 1. The experiment in a line: (§2) Anti HIV activity against cloned FTC-sensitive mutant xxBRU HIV-1. Type of experiment: functional, organism-based.
Experiment [7] relates to Human immunodeficiency virus 1. The experiment can be described thus: (§3) Anti HIV activity against cloned FTC/3TC-resistant mutant M184V HIV-1. Type of experiment: functional, organism-based.
Experiment [8] deals with Human immunodeficiency virus 1. The description is as §2. The format is functional.
Experiment [9] in a line: Fold increase expressed as ratio of EC50 from M184V virus to that from xxBRU virus. Type of experiment: functional.
Experiment [10] deals with Human immunodeficiency virus 1. Described as §3. The format is functional.
Experiment [11] in a line: Fold increase expressed as ratio of EC90 from M184V virus to that from xxBRU virus. The format is functional.
In experiment [12] the test system is CCRF-CEM. The experiment in a line: In vitro cytotoxicity againstCEM cells. The format is functional, cell-based. The note with it: Homo sapiens.
Experiment [13] relates to Vero. Described as §1. Type of experiment: functional, cell-based. The note with it: Chlorocebus sabaeus.

A word on the IC50: it is the concentration needed to halve the response being measured. A high value points to a need for much substance. Broadly, the EC50 is the concentration at which the effect is half-maximal. A low value points to a more potent agent. By EC90 is commonly meant the point of the concentration-response curve where the effect stands at 90%. A high value points to weaker potency.

As for `O=c1ccn([C@@H]2C[Se][C@@H](CO)O2)c(=O)[nH]1`, the IC50 in [1] (Homo sapiens, CCRF-CEM) was over 100 µM; in [3] (Chlorocebus sabaeus, Vero), over 100 µM; in experiment [5] (Homo sapiens, PBMC), over 100 µM. For the same compound, the results for the EC50 in experiment [2] and in experiment [4] (Human immunodeficiency virus 1) were over 10 µM and 101 µM, respectively.
Regarding `Nc1nc(O)c2ncn([C@@H]3C[Se][C@@H](CO)O3)c2n1`, the IC50 is over 100 µM in experiment [1] (Homo sapiens, CCRF-CEM); over 100 µM in experiment [3] (Chlorocebus sabaeus, Vero); over 100 µM in experiment [5] (Homo sapiens, PBMC). For the same compound, the EC50 in experiment [2] was over 10 µM; in [4] (Human immunodeficiency virus 1) it was over 100 µM.
For `Nc1ccn([C@H]2C[Se][C@@H](CO)O2)c(=O)n1` (stereo in doubt; 9c), the IC50 in experiment [1] (Homo sapiens, CCRF-CEM) is over 100 µM; in experiment [3] (Chlorocebus sabaeus, Vero), over 100 µM; in [5] (Homo sapiens, PBMC) it was over 100 µM. Also, the EC50 in [6] worked out at 1.84 µM; in experiment [2], 1.2 µM; in experiment [7] it was 108 µM; in experiment [4], 2.7 µM. For the same compound, the EC90 came to 6.9 µM in [8] and 337 µM in experiment [10]. In addition, the FI in [9] worked out at 59; in [11], 49.
Take `Nc1ccn([C@H]2C[Se][C@@H](CO)O2)c(=O)n1` (stereo in doubt; (+)): the IC50 in [1] (ccrf-cem), in experiment [3] (vero) and in experiment [5] (pbm) was 100 µM each time. In addition, the values for the EC50 in experiment [6], in experiment [7] and in [4] were 8.62 µM, 50 µM and 3.4 µM, respectively. Moreover, the EC90 turned out to be 35.1 µM in experiment [8] and 50 µM in experiment [10]. Further, the values for the FI in experiment [9] and in experiment [11] were over 6 and over 1, respectively.
`Nc1nc(=O)n([C@@H]2C[Se][C@@H](CO)O2)cc1F` (stereo in doubt; (+)) returned an EC50 in [4] of 95.3 µM.
Still for that read-out and setting: as for `Nc1nc(=O)n([C@H]2C[Se][C@@H](CO)O2)cc1F` (stereo in doubt; (-)), the figure is 0.2 µM.
As to `Nc1nc(O)c2ncn([C@H]3C[Se][C@@H](CO)O3)c2n1`, the IC50 was over 100 µM in experiment [1] (Homo sapiens, CCRF-CEM); over 100 µM in [3] (Chlorocebus sabaeus, Vero); over 100 µM in experiment [5] (Homo sapiens, PBMC). In addition, the EC50 in experiment [2] was over 10 µM; in experiment [4] (Human immunodeficiency virus 1), 28.9 µM.
For the compound `Nc1ccn([C@@H]2C[Se][C@@H](CO)O2)c(=O)n1`, the IC50 was over 100 µM in experiment [1] (Homo sapiens, CCRF-CEM); over 100 µM in [3] (Chlorocebus sabaeus, Vero); over 100 µM in experiment [5] (Homo sapiens, PBMC). The EC50 in experiment [4] (Human immunodeficiency virus 1) was over 100 µM.
Turning to `Nc1ncnc2c1ncn2[C@H]1C[Se][C@@H](CO)O1`, the IC50 in experiment [1] (Homo sapiens, CCRF-CEM) was over 100 µM; in experiment [3] (Chlorocebus sabaeus, Vero), over 100 µM; in [5] (Homo sapiens, PBMC), over 100 µM. Besides, the EC50 in [2] is over 10 µM; in experiment [4] (Human immunodeficiency virus 1) it was over 50 µM.
`Nc1ccn([C@H]2C[Se][C@@H](CO)O2)c(=O)n1` (stereo in doubt; (-)): the EC50 is 0.11 µM in experiment [6], over 50 µM in [7] and 0.9 µM in [4]. Also, the EC90 in experiment [8] is 0.95 µM; in experiment [10], over 50 µM. For the same compound, the values for the FI in experiment [9] and in experiment [11] were over 455 and over 53, respectively.
For `OC[C@H]1O[C@@H](n2cnc3c(O)ncnc32)C[Se]1`, the IC50 in experiment [1] (Homo sapiens, CCRF-CEM) is over 100 µM; in experiment [3] (Chlorocebus sabaeus, Vero) it was over 100 µM; in experiment [5] (Homo sapiens, PBMC), over 100 µM. The figures for the half-maximal effective concentration (EC50) in experiment [2] and in experiment [4] (Human immunodeficiency virus 1) were over 10 µM and over 100 µM, respectively.
Turning to `Cc1cn([C@@H]2C[Se][C@@H](CO)O2)c(=O)[nH]c1=O`, the IC50 in experiment [1] (Homo sapiens, CCRF-CEM) is over 100 µM; in [3] (Chlorocebus sabaeus, Vero), over 100 µM; in experiment [5] (Homo sapiens, PBMC), over 100 µM. For the same compound, the values for the EC50 in [2] and in [4] (Human immunodeficiency virus 1) were over 10 µM and over 100 µM, respectively.
In the case of `Nc1ccn([C@@H]2CS[C@H](CO)O2)c(=O)n1` [LAMIVUDINE], the IC50 in experiment [1] (Homo sapiens, CCRF-CEM) was over 100 µM; in experiment [3] (Chlorocebus sabaeus, Vero) it was over 100 µM; in experiment [5] (Homo sapiens, PBMC), over 100 µM. Besides, the EC50 was determined as 0.008 µM in [2] and 0.07 µM in experiment [4] (Human immunodeficiency virus 1).
Consider `Nc1nc(=O)n([C@@H]2C[Se][C@@H](CO)O2)cc1F` (stereo in doubt; (-)), for which the IC50 in [1] (Homo sapiens, CCRF-CEM) is over 100 µM; in experiment [3] (Chlorocebus sabaeus, Vero) it was over 100 µM; in experiment [5] (Homo sapiens, PBMC) it was over 100 µM. The EC50 in [4] is 6.4 µM.
In the case of `Nc1nc(=O)n([C@H]2C[Se][C@@H](CO)O2)cc1F` (racemic), the IC50 is over 100 µM in experiment [1] (Homo sapiens, CCRF-CEM); over 100 µM in experiment [3] (Chlorocebus sabaeus, Vero); over 100 µM in [5] (Homo sapiens, PBMC). Besides, the 50% effective concentration (EC50) in [2] came to 1.2 µM; in [4], 0.73 µM.
Turning to `O=c1ccn([C@H]2C[Se][C@@H](CO)O2)c(=O)[nH]1`, the IC50 is over 100 µM in [12]; over 100 µM in [5] (Homo sapiens, PBMC); over 100 µM in experiment [13]. In addition, the figures for the EC50 in experiment [2] and in experiment [4] (Human immunodeficiency virus 1) were over 10 µM and over 100 µM, respectively.
For the compound `Cc1cn([C@H]2C[Se][C@@H](CO)O2)c(=O)[nH]c1=O`, the IC50 in [1] (Homo sapiens, CCRF-CEM) was over 100 µM; in [3] (Chlorocebus sabaeus, Vero), over 100 µM; in experiment [5] (Homo sapiens, PBMC), over 100 µM. The concentration giving a half-maximal response (EC50) in experiment [2] and in experiment [4] (Human immunodeficiency virus 1) was over 10 µM in each case.
Turning to `Nc1nc(=O)n([C@@H]2C[Se][C@@H](CO)O2)cc1F` (stereo in doubt; 10d), the EC50 is over 10 µM in experiment [2] and 57.1 µM in experiment [4].
Turning to `OC[C@H]1O[C@H](n2cnc3c(O)ncnc32)C[Se]1`, the IC50 is over 100 µM in experiment [1] (Homo sapiens, CCRF-CEM); over 100 µM in [3] (Chlorocebus sabaeus, Vero); over 100 µM in experiment [5] (Homo sapiens, PBMC). The EC50 in [2] is over 10 µM; in experiment [4] (Human immunodeficiency virus 1), over 100 µM.
For `Nc1ncnc2c1ncn2[C@@H]1C[Se][C@@H](CO)O1`, the IC50 is over 100 µM in experiment [1] (Homo sapiens, CCRF-CEM); over 100 µM in experiment [3] (Chlorocebus sabaeus, Vero); over 100 µM in [5] (Homo sapiens, PBMC). Besides, the EC50 is over 10 µM in experiment [2] and over 100 µM in [4] (Human immunodeficiency virus 1).
Take `Nc1nc(=O)n([C@H]2C[Se][C@@H](CO)O2)cc1F` (stereo in doubt; (+)): in [4], the EC50 stood at 41.9 µM.
